Reference: ChEMBL document CHEMBL3045540, “Naphthalenones from a Perenniporia sp. inhabiting the larva of a phytophagous weevil, Euops chinesis” (2012)
≈ marks a conversion by molar mass, not a printed value. Calls of active or inactive are those of the source. No cut-off for these calls is given here.

Columns and labels:
Alternaria longipes [1] = assay: Antifungal activity against Alternaria longipes CGMCC 3.2875 at 20 ug/ml after 48 hr by Alamar blue assay; assay type: functional, organism-based
Fusarium graminearum [2] = assay: Antifungal activity against Fusarium graminearum CGMCC 3.2873 at 20 ug/ml after 48 hr by Alamar blue assay; assay type: functional, organism-based
Fusarium oxysporum [3] = assay: Antifungal activity against Fusarium oxysporum CGMCC 3.2830 at 20 ug/ml after 48 hr by Alamar blue assay; assay type: functional, organism-based
Verticillium albo-atrum [4] = assay: Antifungal activity against Verticillium albo-atrum CGMCC 3.4306 at 20 ug/ml after 48 hr by Alamar blue assay; assay type: functional, organism-based
Fusarium verticillioides [5] = assay: Antifungal activity against Fusarium verticillioides CGMCC 3.2835 at 20 ug/ml after 48 hr by Alamar blue assay; assay type: functional, organism-based
Fusarium verticillioides [6] = assay: Antifungal activity against Fusarium verticillioides CGMCC 3.2835 after 48 hr by Alamar blue assay; assay type: functional; details: CGMCC 3.2835, 48 h
In short: (§1)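 NCCLS-based broth microdilution, run in triplicate. Fungi were kept on PDA, and the inoculum was grown in broth at 28 °C for 48 h, then set to a final 10^4 hyphae/mL in PDB. Samples were serially diluted from a 10 mg/mL DMSO stock, with 10% Alamar blue as indicator, and incubated at 28 °C for 48 h. Fluorescence was read at 544/590 nm. MIC was the lowest concentration giving complete growth inhibition.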

Verticillium albo-atrum [7] = assay: Antifungal activity against Verticillium albo-atrum CGMCC 3.4306 after 48 hr by Alamar blue assay; assay type: functional; details: CGMCC 3.4306, 48 h; in short: as §1
Fusarium oxysporum [8] = assay: Antifungal activity against Fusarium oxysporum CGMCC 3.2830 after 48 hr by Alamar blue assay; assay type: functional; details: CGMCC 3.2830, 48 h; in short: as §1
Alternaria longipes [9] = assay: Antifungal activity against Alternaria longipes CGMCC 3.2875 after 48 hr by Alamar blue assay; assay type: functional; details: CGMCC 3.2875, 48 h
In short: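 Run in triplicate per NCCLS recommendations. The strain was grown on PDA, and inoculum came from broth cultures (28 °C, 48 h), with a final suspension of 10^4 hyphae/mL in PDB. Samples were serially diluted from a 10 mg/mL DMSO stock, with 10% Alamar blue as indicator. After 28 °C for 48 h, fluorescence was read at Ex/Em 544/590 nm. MIC is the lowest concentration giving complete growth inhibition, taken from inhibition-versus-concentration plots.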

Fusarium graminearum [10] = assay: Antifungal activity against Fusarium graminearum CGMCC 3.2873 after 48 hr by Alamar blue assay; assay type: functional; details: CGMCC 3.2873, 48 h; in short: as §1

Row | Structure (SMILES) | Activity (Alternaria longipes [1]) | Activity (Fusarium graminearum [2]) | Activity (Fusarium oxysporum [3]) | Activity (Verticillium albo-atrum [4]) | Activity (Fusarium verticillioides [5]) | MIC (Fusarium verticillioides [6]) | MIC (Verticillium albo-atrum [7]) | MIC (Fusarium oxysporum [8]) | MIC (Alternaria longipes [9]) | MIC (Fusarium graminearum [10])
1 | CCc1c(OC)cc2c(c1O)C(=O)C[C@@]1(OC)O[C@@H](C(=O)OC)C[C@@]21O | inactive | inactive | inactive | inactive | inactive | – | – | – | – | –
2 | CCc1c(OC)cc2c(c1O)C(=O)C=C(OC)[C@@]21C[C@@H](O)C(=O)O1 [PERENNIPORIDE A] | – | – | – | – | – | 20 µg/mL (≈ 59.8 µM) | 20 µg/mL (≈ 59.8 µM) | 10 µg/mL (≈ 29.9 µM) | 10 µg/mL (≈ 29.9 µM) | 20 µg/mL (≈ 59.8 µM)
3 | CCc1c(OC)cc2c(c1O)C(=O)C=C(OC)[C@@]2(O)C[C@@H](O)C(=O)OC | inactive | inactive | inactive | inactive | inactive | – | – | – | – | –
4 | COC(=O)Nc1nc2ccccc2[nH]1 [CARBENDAZIM] | inactive | – | – | – | – | 0.63 µg/mL (≈ 3.3 µM) | 0.63 µg/mL (≈ 3.3 µM) | 0.63 µg/mL (≈ 3.3 µM) | – | 2.5 µg/mL (≈ 13.1 µM)
5 | CCc1c(OC)cc2c(c1O)C(=O)C[C@]1(OC)OC(=O)[C@H](O)C[C@@]21O | inactive | inactive | inactive | inactive | inactive | – | – | – | – | –
